Blank lines part the entries; values can stand above or below the compound they belong to.
What was measured:
U87 β3‐KO (αVβ3−) cells = assay: Anti‐proliferative activity, CellTiter-Glo ATP cell viability, U87 β3‐KO; assay type: cell-based; details: Homo sapiens, 144 h
Summary of the method: (§1)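 U87 human glioblastoma cells were used alongside an isogenic U87 clone with the β3 integrin subunit gene deleted by CRISPR-Cas9. Absence of αVβ3 was confirmed by flow cytometry using anti-αVβ3 antibody LM609 plus a fluorescent secondary antibody. Cells were exposed to increasing concentrations of test compound for 144 h, with free paclitaxel run in parallel. Viability was read as cellular ATP by CellTiter-Glo. IC50 was taken as the concentration giving 50 % inhibition of viability.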

[1] = system: U87 (αVβ3+) and U87 β3‐KO (αVβ3−) cells; assay: Targeting index / selectivity between U87 β3‐KO and U87 cells; assay type: cell-based, human; details: for Targeting index (TI): [IC50(αVβ3−)/IC50(αVβ3+)]conjugate/[IC50(αVβ3−)/IC50(αVβ3+)]paclitaxel
Summary of the method: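 The targeting index uses IC50s from the 144 h CellTiter-Glo ATP viability assay on the isogenic U87 and U87 β3-KO (CRISPR-Cas9 β3 deletion) pair. The ratio IC50(β3-KO)/IC50(U87) for the conjugate is divided by the same ratio for free paclitaxel tested in parallel under identical conditions.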

[2] = system: U87 (αVβ3+) human glioblastoma cells; assay: Anti‐proliferative activity, CellTiter-Glo ATP cell viability, U87; assay type: cell-based; details: 144 h
Summary of the method: as §1

purified αVβ3 receptor = purified αVβ3 receptor (Homo sapiens, UniProt P05106+P06756); assay: Inhibition of biotinylated vitronectin binding to purified αVβ3 receptor
Sequence of purified αVβ3 receptor (P06756 891-1048): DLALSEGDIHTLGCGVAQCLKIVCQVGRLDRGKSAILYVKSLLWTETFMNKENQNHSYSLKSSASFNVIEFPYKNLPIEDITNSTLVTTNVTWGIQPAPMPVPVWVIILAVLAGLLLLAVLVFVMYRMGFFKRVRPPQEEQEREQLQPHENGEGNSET
Sequence of purified αVβ3 receptor (P06756 31-889): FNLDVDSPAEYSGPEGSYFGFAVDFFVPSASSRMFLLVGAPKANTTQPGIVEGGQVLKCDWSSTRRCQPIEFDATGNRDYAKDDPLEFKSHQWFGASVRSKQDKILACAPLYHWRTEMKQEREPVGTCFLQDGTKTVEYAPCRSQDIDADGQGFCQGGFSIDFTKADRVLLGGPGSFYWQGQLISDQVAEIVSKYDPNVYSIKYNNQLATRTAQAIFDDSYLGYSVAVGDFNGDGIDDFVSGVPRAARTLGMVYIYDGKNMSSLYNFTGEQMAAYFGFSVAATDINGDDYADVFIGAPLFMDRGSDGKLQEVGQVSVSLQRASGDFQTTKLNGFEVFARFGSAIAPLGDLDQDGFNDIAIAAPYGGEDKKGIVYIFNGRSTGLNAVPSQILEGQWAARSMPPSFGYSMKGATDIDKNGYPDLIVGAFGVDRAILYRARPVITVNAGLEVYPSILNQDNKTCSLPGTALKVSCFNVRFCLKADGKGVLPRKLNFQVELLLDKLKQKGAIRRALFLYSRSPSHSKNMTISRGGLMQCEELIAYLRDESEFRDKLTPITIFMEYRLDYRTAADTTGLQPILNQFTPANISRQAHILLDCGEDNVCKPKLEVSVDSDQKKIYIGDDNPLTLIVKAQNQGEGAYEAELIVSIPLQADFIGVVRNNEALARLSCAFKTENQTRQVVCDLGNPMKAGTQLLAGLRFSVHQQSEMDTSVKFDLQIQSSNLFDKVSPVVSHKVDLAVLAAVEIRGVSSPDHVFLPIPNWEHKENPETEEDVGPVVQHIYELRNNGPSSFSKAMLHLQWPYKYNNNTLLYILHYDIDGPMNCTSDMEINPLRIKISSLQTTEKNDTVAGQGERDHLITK
Sequence of purified αVβ3 receptor (P05106 27-788): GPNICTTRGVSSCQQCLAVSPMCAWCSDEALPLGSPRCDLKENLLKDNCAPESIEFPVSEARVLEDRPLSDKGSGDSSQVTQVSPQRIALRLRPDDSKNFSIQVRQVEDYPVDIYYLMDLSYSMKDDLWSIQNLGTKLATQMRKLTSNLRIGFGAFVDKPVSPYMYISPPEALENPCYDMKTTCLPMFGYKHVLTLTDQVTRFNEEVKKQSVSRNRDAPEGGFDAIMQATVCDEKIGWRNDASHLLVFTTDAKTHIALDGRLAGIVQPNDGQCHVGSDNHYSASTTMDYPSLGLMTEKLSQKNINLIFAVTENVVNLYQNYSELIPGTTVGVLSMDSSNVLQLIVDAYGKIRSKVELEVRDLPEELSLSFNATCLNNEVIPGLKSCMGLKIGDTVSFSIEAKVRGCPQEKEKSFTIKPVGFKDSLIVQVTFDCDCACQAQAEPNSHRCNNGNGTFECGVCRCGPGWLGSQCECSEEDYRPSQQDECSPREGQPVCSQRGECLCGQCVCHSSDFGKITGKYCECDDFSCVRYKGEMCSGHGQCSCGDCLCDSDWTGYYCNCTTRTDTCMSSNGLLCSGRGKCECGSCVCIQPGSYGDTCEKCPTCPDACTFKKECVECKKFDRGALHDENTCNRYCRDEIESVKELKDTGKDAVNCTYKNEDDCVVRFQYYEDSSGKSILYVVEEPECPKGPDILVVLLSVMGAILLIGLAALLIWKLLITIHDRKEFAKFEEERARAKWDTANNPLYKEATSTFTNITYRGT

[3] = system: FAK/Akt integrin‐activated transduction pathway; details: cited from earlier work
[4] = system: integrin‐mediated cell infiltration processes; details: cited from earlier work

IC50 (U87 β3‐KO (αVβ3−) cells): 0.28 nM
IC50 [2]: 0.64 nM
Compound: CC(=O)O[C@H]1C(=O)[C@@]2(C)[C@H]([C@H](OC(=O)c3ccccc3)[C@]3(O)C[C@H](OC(=O)[C@H](O)[C@@H](NC(=O)c4ccccc4)c4ccccc4)C(C)=C1C3(C)C)[C@]1(OC(C)=O)CO[C@@H]1C[C@@H]2O [Paclitaxel]
times more effective on U87 β3‐KO cells (than on U87) ([1]; 144 h): 2.3 times
Targeting index (TI) ([1]; 144 h): 1

Compound: CC(=O)O[C@H]1C(=O)[C@@]2(C)[C@H]([C@H](OC(=O)c3ccccc3)[C@]3(O)C[C@H](OC(=O)[C@H](OC(=O)N(C)CCN(C)C(=O)OCc4ccc(NC(=O)[C@H](C)NC(=O)[C@@H](NC(=O)CCCC(=O)NCc5ccc(CN6C(=O)[C@H]7CC(=O)N[C@H](C(=O)O)CC(=O)NCC(=O)N[C@@H](CCCNC(=N)N)C(=O)NC[C@H]6C(=O)N7)cc5)C(C)C)cc4)[C@@H](NC(=O)c4ccccc4)c4ccccc4)C(C)=C1C3(C)C)[C@]1(OC(C)=O)CO[C@@H]1C[C@@H]2O [compound 2, cyclo[DKP‐isoDGR]‐Val‐Ala‐PTX]
Targeting index (TI) ([1]; 144 h): 9.9
targeting ability (in words) ([1]; two isogenic cancer cell lines expressing integrin αVβ3 at different levels): notable targeting ability
IC50 (purified αVβ3 receptor): 11 ± 0.2 nM
affinity for the purified integrin αVβ3 receptor (in words) (purified αVβ3 receptor): low nanomolar affinity

Compound: CC(=O)O[C@H]1C(=O)[C@@]2(C)[C@H]([C@H](OC(=O)c3ccccc3)[C@]3(O)C[C@H](OC(=O)[C@H](OC(=O)N(C)CCN(C)C(=O)OCc4ccc(NC(=O)[C@H](C)NC(=O)[C@@H](NC(=O)CCCC(=O)NCc5ccc(CN6C(=O)[C@H]7CC(=O)N[C@@H](CCCNC(=N)N)C(=O)NCC(=O)N[C@@H](CC(=O)O)C(=O)NC[C@H]6C(=O)N7)cc5)C(C)C)cc4)[C@@H](NC(=O)c4ccccc4)c4ccccc4)C(C)=C1C3(C)C)[C@]1(OC(C)=O)CO[C@@H]1C[C@@H]2O [compound 4, cyclo[DKP‐RGD]‐Val‐Ala‐PTX]
Targeting index (TI) ([1]; 144 h): 2.4
IC50 (purified αVβ3 receptor): 13.3 ± 3.6 nM

Compound: cyclo[DKP‐isoDGR] [compound 1]
effect on FAK/Akt integrin‐activated transduction pathway [3]: inhibitory effects
effect on integrin‐mediated cell infiltration processes [4]: inhibitory effects

Reference: publication PMC5488297 (Chemistry (Weinheim an Der Bergstrasse, Germany), 2017)
